Ends that are not written are not given here.
Columns and labels:
[1] = tested on: rat mammary gland; conditions: cited from earlier work
[2] = tested on: isolated uterus; conditions: rat isolated uterus; cited from earlier work
[3] = Stability in phosphate buffer pH 7.2; format: physicochemical
Outline: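 Peptides were incubated at 37 °C in phosphate buffer at pH 7.2 without serum. Remaining peptide was sampled at 1, 3, 5, 20, 24 and 48 h and measured by RP-HPLC-MS.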

[4] = Serum stability; format: in vitro ADME, human
Outline: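 Test compound in water (1 mg/mL stock) diluted to 0.1 mg/mL in phosphate buffer pH 7.2, then added to serum from one 40th-week pregnant donor (oxytocinase-rich) and incubated at 37 °C with a reference peptide as internal standard. Aliquots at 1, 3, 5, 20, 24, 48 h were quenched in H2O/CH3CN (1:1) with 0.1% TFA, held 5 min at 0 °C and centrifuged.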

| half-life [3] | half-life ([4]; human, serum) | time after which not detectable by analytical RP-HPLC ([4]; woman serum at 40th week of pregnancy, 37 °C) | Compound | contractile activity [1] | contractile activity [2] |
| --- | --- | --- | --- | --- | --- |
|  |  |  | (1,6-di-serine)-oxytocin (SYIQNSPLG; ends and bridges not checked; UniProt P01178 20-28, looked up, variant C1S C6S) [[Ser(1,6)]OT] | devoid of any contractile activity | devoid of any contractile activity |
|  |  |  | (1,6-di-alanine)-oxytocin (AYIQNAPLG; ends and bridges not checked; UniProt P01178 20-28, looked up, variant C1A C6A) [[Ala(1,6)]OT] | devoid of any contractile activity | devoid of any contractile activity |
| 24 h | 16 h | 48 h | CC[C@H](C)[C@@H]1NC(=O)[C@H](Cc2ccc(O)cc2)NC(=O)[C@@H](N)CSSC[C@@H](C(=O)N2CCC[C@H]2C(=O)N[C@@H](CC(C)C)C(=O)NCC(N)=O)NC(=O)[C@H](CC(N)=O)NC(=O)[C@H](CCC(N)=O)NC1=O [OT, Oxytocin] |  |  |
